According to ChEMBL document CHEMBL3864174, “Scaffold-Hopping of Aurones: 2-Arylideneimidazo[1,2-a]pyridinones as Topoisomerase IIα-Inhibiting Anticancer Agents” (ACS Med Chem Lett, 2016):
Active and inactive are the calls of the source. The rule behind the calls is not given here.

Legend:
[1] = target: DNA topoisomerase 2-alpha (Homo sapiens) (UniProt P11388); assay: Inhibition of human Topo2alpha-mediated kDNA decatenation at 100 uM after 30 mins by SDS-based agarose gel electrophoresis
[2] = (§1) Cytotoxicity against HEK293T cells assessed as cells growth inhibition after 48 hrs by MTT assay; assay type: functional, cell-based; conditions: Homo sapiens, HEK-293T
How it was run: (§2)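 MTT colorimetric assay. HEK-293T (kidney line) and VERO cells were tested, and the IC50 was taken as the concentration giving 50% growth inhibition.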

HEK-293T [3] = assay: as §1; assay type: functional, cell-based; conditions: Homo sapiens; how it was run: as §2
[4] = Cytotoxicity against African green monkey Vero cells assessed as cells growth inhibition after 48 hrs by MTT assay; assay type: toxicity, cell-based, Chlorocebus sabaeus; conditions: for IC50 at 48 h: African green monkey (Chlorocebus sabaeus), Vero cells; for Activity: chlorocebus sabaeus, vero, 48 h; how it was run: as §2
MCF7 [5] = assay: Cytotoxicity against human MCF7 cells assessed as cells growth inhibition after 48 hrs by MTT assay; assay type: functional, cell-based
[6] = Cytotoxicity against human MDA-MB-231 cells assessed as reduction in cell viability after 48 hrs by MTT assay; assay type: functional, cell-based; conditions: MDA-MB-231, 48 h
[7] = Cytotoxicity against human MDA-MB-468 cells assessed as reduction in cell viability after 48 hrs by MTT assay; assay type: functional, cell-based; conditions: MDA-MB-468, 48 h
HEK-293T [8] = assay: (§3) Cytotoxicity against HEK293T cells assessed as reduction in colony formation after 48 hrs by crystal violet-staining based assay; assay type: functional; conditions: Homo sapiens
[9] = Cytotoxicity against African green monkey Vero cells assessed as reduction in colony formation after 48 hrs by crystal violet-staining based assay; assay type: toxicity, cell-based; conditions: chlorocebus sabaeus; for Activity: vero, 48 h; for CC50 at 48 h: Vero cells, read-out: LC50
MCF7 [10] = assay: Cytotoxicity against human MCF7 cells assessed as reduction in colony formation after 48 hrs by crystal violet-staining based assay; assay type: functional, cell-based
[11] = target: DNA topoisomerase 2-alpha (Homo sapiens) (UniProt P11388); assay: Poison activity at human Topo2alpha using pUC19 as substrate assessed as DNA cleavage-complex formation at 100 uM measured after 20 mins by ethidium bromide staining based SDS-agarose gel electrophoresis
[12] = Binding affinity to DNA (unknown origin) assessed as occurrence of hypochromism after 1 hr by UV-Vis spectrophotometric analysis
How it was run: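 UV absorption of DNA near 260 nm, recorded with and without increasing compound concentrations; hypochromism was taken as the binding read-out.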

[13] = as §3; assay type: functional; conditions: Homo sapiens, HEK-293T, read-out: LC50 (the source's name)
[14] = Cell cycle arrest in human MCF7 cells assessed as accumulation at subG1 phase at 100 nM after 48 hrs by propidium iodide-staining based FACS analysis (reference value: 0.8 +/- 0.1 %); assay type: functional
[15] = Cell cycle arrest in human MCF7 cells assessed as accumulation at G2/M phase at 70 nM after 48 hrs by propidium iodide-staining based FACS analysis (reference value: 41 +/- 2.8 %); assay type: functional
[16] = Inhibition of tubulin polymerization in human MCF7 cells assessed as suppression of protein assembly after 15 mins by spectrophotometric analysis; assay type: cell-based
MCF7 [17] = assay: Inhibition of topoisomerase in human MCF7 cell nuclear lysates assessed as reduction in relaxation of supercoiled plasmid DNA NFkB substrate at 10 to 70 nM after 30 mins by ethidium bromide-staining based agarose gel electrophoresis
How it was run: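 Ex vivo topoisomerase assay using MCF-7 nuclear lysate with NFkB plasmid as substrate. Compound ranged from 10 nM to 75 nM, with lanes for plasmid alone and untreated lysate, and an etoposide lane at 45 µM.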

[18] = Cell cycle arrest in human MCF7 cells assessed as accumulation at G2/M phase at 2000 nM after 48 hrs by propidium iodide-staining based FACS analysis; assay type: functional
[19] = Cell cycle arrest in human MCF7 cells assessed as accumulation at G0 phase at 2000 nM after 48 hrs by propidium iodide-staining based FACS analysis; assay type: functional

Chain of DNA topoisomerase 2-alpha (Homo sapiens) (P11388 whole entry): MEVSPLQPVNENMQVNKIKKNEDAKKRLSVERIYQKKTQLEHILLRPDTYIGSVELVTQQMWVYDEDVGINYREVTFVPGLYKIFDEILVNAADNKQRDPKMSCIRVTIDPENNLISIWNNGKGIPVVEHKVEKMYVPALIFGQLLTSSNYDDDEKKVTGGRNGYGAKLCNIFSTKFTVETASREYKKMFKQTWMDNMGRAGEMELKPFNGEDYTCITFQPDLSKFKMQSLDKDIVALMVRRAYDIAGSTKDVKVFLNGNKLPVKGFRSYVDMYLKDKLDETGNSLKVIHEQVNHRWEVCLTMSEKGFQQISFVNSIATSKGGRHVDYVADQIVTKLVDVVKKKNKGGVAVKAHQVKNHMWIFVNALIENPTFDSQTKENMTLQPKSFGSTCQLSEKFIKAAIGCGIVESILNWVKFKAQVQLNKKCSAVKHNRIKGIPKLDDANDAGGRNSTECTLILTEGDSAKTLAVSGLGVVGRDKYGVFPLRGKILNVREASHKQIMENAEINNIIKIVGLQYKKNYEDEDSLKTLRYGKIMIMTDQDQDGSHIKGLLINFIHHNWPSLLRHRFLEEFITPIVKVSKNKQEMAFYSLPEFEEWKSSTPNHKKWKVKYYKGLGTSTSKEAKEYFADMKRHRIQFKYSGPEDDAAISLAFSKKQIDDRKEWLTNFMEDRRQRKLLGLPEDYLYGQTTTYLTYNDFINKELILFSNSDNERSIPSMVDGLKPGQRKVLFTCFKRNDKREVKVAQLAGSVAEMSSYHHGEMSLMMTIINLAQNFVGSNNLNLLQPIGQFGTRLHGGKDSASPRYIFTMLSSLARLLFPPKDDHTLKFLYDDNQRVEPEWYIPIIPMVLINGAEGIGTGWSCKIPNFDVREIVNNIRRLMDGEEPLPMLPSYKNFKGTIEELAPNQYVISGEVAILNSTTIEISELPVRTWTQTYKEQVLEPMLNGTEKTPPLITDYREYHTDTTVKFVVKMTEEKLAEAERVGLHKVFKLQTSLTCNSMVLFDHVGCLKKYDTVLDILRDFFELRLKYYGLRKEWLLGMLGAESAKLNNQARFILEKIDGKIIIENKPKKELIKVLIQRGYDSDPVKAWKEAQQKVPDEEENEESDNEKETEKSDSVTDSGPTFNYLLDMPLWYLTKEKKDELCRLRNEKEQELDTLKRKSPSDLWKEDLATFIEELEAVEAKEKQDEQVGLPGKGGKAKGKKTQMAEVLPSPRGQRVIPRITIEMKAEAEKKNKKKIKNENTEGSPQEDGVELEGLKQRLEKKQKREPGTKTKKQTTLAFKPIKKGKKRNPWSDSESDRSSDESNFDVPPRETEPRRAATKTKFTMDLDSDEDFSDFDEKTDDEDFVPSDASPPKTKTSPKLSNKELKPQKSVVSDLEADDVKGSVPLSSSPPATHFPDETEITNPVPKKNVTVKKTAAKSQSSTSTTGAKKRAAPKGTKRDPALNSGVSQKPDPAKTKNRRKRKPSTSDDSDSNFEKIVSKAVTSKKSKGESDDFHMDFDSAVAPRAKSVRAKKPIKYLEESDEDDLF

Row | Structure (SMILES) | inhibition [1] | IC50 [2] | IC50 at 48 h [4] | Activity (MCF7 [10]) | CC50 [13] | CC50 at 48 h [9] | further results
1 | CC1=CN2C(=O)/C(=C/c3ccc(Cl)cc3)N=C2C=C1 | Active | – | – | – | – | – | –
2 | CN(C)c1ccc(/C=C2\N=C3C=CC=CN3C2=O)cc1 | Active | – | – | – | – | – | –
3 | COc1ccc(/C=C2\Oc3ccccc3C2=O)cc1 [4'-METHOXY-AURONE] | Active | 700 nM | 2500 nM | Dose-dependent effect | – | – | growth inhibition (GI) (HEK-293T [3]): Dose-dependent effect; Activity [4]: Dose-dependent effect; growth inhibition (GI) (MCF7 [5]): Dose-dependent effect; IC50 [6]: 600 to 840 nM; IC50 [7]: 600 to 840 nM; Activity (HEK-293T [8]): Dose-dependent effect; Activity [9]: Dose-dependent effect
4 | O=C1/C(=C/c2ccc(Br)cc2)N=C2C=CC=CN12 | Active | 45 nM | 200 nM | Dose-dependent effect | 20 nM | 1500 nM | Activity [11]: Active; Kb [12]: 2.5e+06 M⁻¹; growth inhibition (GI) (HEK-293T [3]): Dose-dependent effect; Activity [4]: Dose-dependent effect; growth inhibition (GI) (MCF7 [5]): Dose-dependent effect; IC50 [6]: 76 nM; IC50 [7]: 70 nM; Activity (HEK-293T [8]): Dose-dependent effect; Activity [9]: Dose-dependent effect; Activity [14]: 19.9%; Activity [15]: 33.2%; IC50 [16]: 60 nM; inhibition (MCF7 [17]): Active
5 | O=C1/C(=C/c2ccc(Cl)cc2)N=C2C=CC(Cl)=CN12 | Active | 45 nM | 1500 nM | Active | 40 nM | 1500 nM | –
6 | O=C1/C(=C/c2ccc(O)cc2)N=C2C=CC=CN12 | – | 40 nM | 1500 nM | Active | 50 nM | 1500 nM | –
7 | COc1cc([C@@H]2c3cc4c(cc3[C@@H](O[C@@H]3O[C@@H]5CO[C@@H](C)O[C@H]5[C@H](O)[C@H]3O)[C@H]3COC(=O)[C@H]23)OCO4)cc(OC)c1O [ETOPOSIDE] | Active | 22000 nM | 50000 nM | – | – | – | –
8 | O=C1/C(=C/c2ccc(Cl)cc2)N=C2C=CC(Br)=CN12 | Active | – | – | – | – | – | –
9 | COc1ccc(/C=C\c2cc(OC)c(OC)c(OC)c2)cc1O [COMBRETASTATIN A4] | – | – | – | – | – | – | Activity [18]: Active; Activity [19]: Active; IC50 [16]: 2500 nM
10 | O=C1/C(=C/c2ccc(Cl)cc2)N=C2C(Br)=CC(Br)=CN12 | Active | – | – | – | – | – | –
11 | COc1ccc(OC)c(/C=C2\N=C3C=CC=CN3C2=O)c1 | Active | 150 nM | 1500 nM | Active | 60 nM | 1500 nM | –
12 | O=C1/C(=C/c2ccc(Br)cc2)Oc2ccccc21 | Active | 900 nM | 2400 nM | Dose-dependent effect | – | – | growth inhibition (GI) (HEK-293T [3]): Dose-dependent effect; Activity [4]: Dose-dependent effect; growth inhibition (GI) (MCF7 [5]): Dose-dependent effect; IC50 [6]: 600 to 840 nM; IC50 [7]: 600 to 840 nM; Activity (HEK-293T [8]): Dose-dependent effect; Activity [9]: Dose-dependent effect
13 | O=C1/C(=C/c2ccc(Cl)cc2)N=C2C=CC=CN12 | Active | 30 nM | 200 nM | Active | 40 nM | 1500 nM | –
14 | COc1ccc(/C=C2\N=C3C=CC(Cl)=CN3C2=O)cc1 | – | 80 nM | 1500 nM | Active | 40 nM | 1500 nM | –
15 | COc1cc(/C=C2\N=C3C=CC=CN3C2=O)cc(OC)c1OC | – | 10 nM | 200 nM | Active | 55 nM | 1000 nM | –
16 | COc1cccc(/C=C2\N=C3C=CC=CN3C2=O)c1 | Active | 80 nM | 1500 nM | Active | 75 nM | 1500 nM | –
